Test results from ChEMBL document CHEMBL1155506 (J Med Chem, 2010).

Tests used:
[1] = Antiplatelet activity in human platelet rich plasma assessed as inhibition of ADP-induced aggregation preincubated for 1 min before 5-HT and ADP challenge measured after 3 mins by turbidimetry
[2] = target: 5-hydroxytryptamine receptor 2A (Homo sapiens, UniProt P28223); assay: Displacement of [125I]DOI from human recombinant 5HT2A receptor expressed in HEK293 cells by scintillation counting; assay type: cell-based
Chain of 5-hydroxytryptamine receptor 2A (P28223 whole entry): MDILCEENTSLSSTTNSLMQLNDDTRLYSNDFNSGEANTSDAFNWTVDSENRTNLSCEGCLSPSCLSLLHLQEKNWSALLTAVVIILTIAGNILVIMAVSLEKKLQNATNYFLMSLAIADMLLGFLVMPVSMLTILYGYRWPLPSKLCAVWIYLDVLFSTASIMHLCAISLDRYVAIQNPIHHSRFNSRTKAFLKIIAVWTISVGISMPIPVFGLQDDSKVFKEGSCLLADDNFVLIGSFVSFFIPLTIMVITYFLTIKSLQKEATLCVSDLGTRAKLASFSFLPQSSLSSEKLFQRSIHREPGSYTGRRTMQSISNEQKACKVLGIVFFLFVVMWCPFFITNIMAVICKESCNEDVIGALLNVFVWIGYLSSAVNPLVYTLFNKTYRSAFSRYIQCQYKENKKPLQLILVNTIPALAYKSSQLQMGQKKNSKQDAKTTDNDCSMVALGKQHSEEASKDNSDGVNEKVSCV
Procedure, shortened: (§1)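 Crude plasma membranes from HEK293 cells stably expressing the human receptor (5–25 μg protein), in 20 mM HEPES pH 7.4 with 10 mM MgCl2. Incubated with 0.5 nM [125I]DOI and test compound (1 pM–10 μM) for 1 h at room temperature; nonspecific binding defined with 10 μM cold DOI. Filtered, washed with ice-cold Tris buffer and scintillation counted in triplicate.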

[3] = target: T1, hERG (KCNH2) (Homo sapiens, UniProt Q12809); assay: Inhibition of human ERG at 3 uM by patch clamp assay
T1 sequence (Q12809 whole entry): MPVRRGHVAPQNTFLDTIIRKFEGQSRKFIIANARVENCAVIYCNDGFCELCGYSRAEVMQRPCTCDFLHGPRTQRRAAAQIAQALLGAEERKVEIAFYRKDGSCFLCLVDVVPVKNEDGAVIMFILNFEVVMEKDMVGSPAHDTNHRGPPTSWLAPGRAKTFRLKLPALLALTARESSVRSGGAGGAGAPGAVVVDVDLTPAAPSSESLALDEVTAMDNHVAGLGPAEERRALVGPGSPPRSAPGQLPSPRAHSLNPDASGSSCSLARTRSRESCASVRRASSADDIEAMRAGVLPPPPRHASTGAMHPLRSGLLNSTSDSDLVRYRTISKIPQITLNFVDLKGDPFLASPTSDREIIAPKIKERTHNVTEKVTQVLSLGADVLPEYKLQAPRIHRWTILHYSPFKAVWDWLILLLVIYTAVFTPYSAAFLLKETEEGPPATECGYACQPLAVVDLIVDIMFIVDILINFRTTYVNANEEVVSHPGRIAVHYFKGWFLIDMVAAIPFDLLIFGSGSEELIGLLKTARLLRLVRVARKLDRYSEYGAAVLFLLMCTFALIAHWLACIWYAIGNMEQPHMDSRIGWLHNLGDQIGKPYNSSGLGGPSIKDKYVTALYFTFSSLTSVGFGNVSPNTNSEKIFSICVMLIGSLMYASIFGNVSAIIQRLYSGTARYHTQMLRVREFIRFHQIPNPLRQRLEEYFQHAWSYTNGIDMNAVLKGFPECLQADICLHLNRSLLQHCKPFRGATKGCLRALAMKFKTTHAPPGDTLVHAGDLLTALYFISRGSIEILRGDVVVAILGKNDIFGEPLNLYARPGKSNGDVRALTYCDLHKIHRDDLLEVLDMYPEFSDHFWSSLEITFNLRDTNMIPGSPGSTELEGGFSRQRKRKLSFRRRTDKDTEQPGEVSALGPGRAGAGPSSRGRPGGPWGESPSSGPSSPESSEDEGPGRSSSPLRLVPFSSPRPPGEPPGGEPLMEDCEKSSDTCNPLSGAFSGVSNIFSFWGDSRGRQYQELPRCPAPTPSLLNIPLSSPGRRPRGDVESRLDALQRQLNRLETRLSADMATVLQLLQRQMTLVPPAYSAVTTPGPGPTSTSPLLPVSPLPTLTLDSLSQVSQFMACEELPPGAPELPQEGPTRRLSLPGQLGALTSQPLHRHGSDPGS

[4] = target: T2, 5-hydroxytryptamine receptor 2C (Homo sapiens, UniProt P28335); assay: Displacement of [125I]DOI from human recombinant 5HT2C receptor expressed in HEK293 cells by scintillation counting; assay type: cell-based
T2 sequence (P28335 whole entry): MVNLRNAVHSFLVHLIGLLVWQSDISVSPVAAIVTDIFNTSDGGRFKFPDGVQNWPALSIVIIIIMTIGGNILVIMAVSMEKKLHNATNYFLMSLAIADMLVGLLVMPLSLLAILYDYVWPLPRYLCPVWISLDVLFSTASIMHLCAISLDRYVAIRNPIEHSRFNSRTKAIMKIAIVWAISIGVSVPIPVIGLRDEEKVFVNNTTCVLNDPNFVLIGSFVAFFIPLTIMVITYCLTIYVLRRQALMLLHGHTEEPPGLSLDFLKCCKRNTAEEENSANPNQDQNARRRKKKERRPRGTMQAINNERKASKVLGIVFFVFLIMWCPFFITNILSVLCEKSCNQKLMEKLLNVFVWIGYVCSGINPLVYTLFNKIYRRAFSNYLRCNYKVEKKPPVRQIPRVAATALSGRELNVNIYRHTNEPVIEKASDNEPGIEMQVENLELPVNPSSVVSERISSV
Procedure, shortened: as §1

[5] = target: T1, hERG (KCNH2); assay: Inhibition of human ERG at 1 uM by patch clamp assay

Structure (SMILES) | IC50 [1] [nM] | Ki [2] [nM] | Ki [4] [nM] | inhibition at 3 µM [3] [%] | inhibition at 1 µM [5] [%]
COc1cccc(C(=O)Nc2ccc(OCCNCCO)c(-c3ccnn3C)c2)c1 | 5.8 | 1.8 | 5870 | 36 | –
Cn1nccc1-c1cc(NC(=O)c2cccc(C(F)(F)F)c2)ccc1OCCN1CCNC(=O)C1 | – | 287 | > 10000 | – | –
Cn1nccc1-c1cc(NC(=O)c2ccc(C(F)(F)F)cc2)ccc1OCCN1CCOCC1 | 61 | 2.4 | 5900 | – | 33

Further lines, with some results ahead:

IC50 [1] [nM] | Ki [2] [nM] | Ki [4] [nM] | Structure (SMILES) | inhibition at 3 µM [3] [%] | inhibition at 1 µM [5] [%]
86 | 5.1 | > 10000 | Cn1nccc1-c1cc(NC(=O)c2cccc(F)c2)ccc1OCCN1CCOCC1 | 43 | –
100 | 18 | > 10000 | Cn1nccc1-c1cc(NC(=O)c2ccc(F)cc2)ccc1OCCN1CCOCC1 | – | –
